Shown are actives, neighbours in structure and some others; about 2.7% of the full set was active somewhere.
ARFGAP1 inhibitor: inhibitors of rat ARFGAP1 GAP activity, primary screen, biochemical, fluorescence polarization, GDP tracer; 0.26% of 360,000 active; AID 651572, 2012; Arfgap1-stimulated ARF1 GTP hydrolysis, GDP FP detection; ADP-ribosylation factor GTPase-activating protein 1 (Rattus norvegicus), Q62848; inhibition, % at 16.5 µM;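 active = inhibition above a per-plate limit, mean inhibition of low control wells plus 3 SD, cut at about 25% in these data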;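 also: 0% = DMSO wells with enzyme and 100% = wells lacking Arfgap1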
Target sequence (Q62848 1-136 limits assumed): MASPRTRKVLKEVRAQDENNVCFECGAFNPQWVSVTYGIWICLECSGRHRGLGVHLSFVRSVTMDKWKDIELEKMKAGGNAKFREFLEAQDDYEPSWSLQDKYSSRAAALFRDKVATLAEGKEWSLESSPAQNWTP
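Material – truncated rat Arfgap1 GAP domain · Buffer or medium – HEPES-based buffer, pH 7.5 · Reagent – human ARF1(Δ1-17)-GTP substrate · Dosing – 16.5 µM single point, 1.26% DMSO · Schedule – GTP hydrolysis reaction 2 h at 25 °C · Technique – GDP detection by fluorescence polarization · Benchmarks – No-Arfgap1 wells (100%) versus DMSO full-reaction wells (0%) · Repeats – single replicate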
pPAFAH FP inh: pPAFAH enzyme inhibitors, primary screen, biochemical, fluorescence polarization, human; recombinant pPAFAH, FP-rhodamine probe fluorescence polarization; inhibition, % at 3.39 µM; 1.5% of 330,000 active; AID 463082, 2010;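 active = inhibition above the mean inhibition across the screen plus 3 SD, cut at about 25% in these data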;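 also: inhibitors block binding of the rhodamine activity-based probe so polarization drops; 0% = enzyme with DMSO and 100% = wells lacking pPAFAH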
PAFAH2 inh: PAFAH2 enzyme inhibitors, primary screen, biochemical, fluorescence polarization, human; Platelet-activating factor acetylhydrolase 2, cytoplasmic (Homo sapiens), Q99487; recombinant PAFAH2, FP-rhodamine activity probe; inhibition, % at 3.39 µM; 0.99% of 340,000 active; AID 492956, 2010;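 active = inhibition above the mean over all tested compounds plus 3 SD, cut at about 30% in these data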;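 also: inhibitors block probe labeling of enzyme so polarization drops; 0% = enzyme with DMSO and 100% = wells lacking PAFAH2 protein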
PAFAH1B2 inh: PAFAH1B2 enzyme inhibitors, primary screen, biochemical, fluorescence polarization, human. 1.2% of 340,000 active. AID 492953, 2010. recombinant PAFAH1B2, FP-rhodamine activity probe. inhibition, % at 3.39 µM. Platelet-activating factor acetylhydrolase IB subunit alpha2 (Homo sapiens), P68402;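 active = inhibition above the mean of all tested compounds plus 3 SD, cut at about 24% in these data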;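 also: 0% = enzyme with DMSO and 100% = wells lacking PAFAH1B2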
Target sequence (P68402 whole entry, looked up): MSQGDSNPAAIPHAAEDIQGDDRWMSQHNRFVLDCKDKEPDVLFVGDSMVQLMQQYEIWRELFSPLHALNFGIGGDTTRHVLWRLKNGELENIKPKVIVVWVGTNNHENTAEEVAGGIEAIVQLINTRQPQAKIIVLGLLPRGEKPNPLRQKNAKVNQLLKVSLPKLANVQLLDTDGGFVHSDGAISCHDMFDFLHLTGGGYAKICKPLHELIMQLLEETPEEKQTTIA
PAFAH1B3 inh: PAFAH1B3 enzyme inhibitors, primary screen, biochemical, fluorescence polarization, human. Platelet-activating factor acetylhydrolase IB subunit alpha1 (Homo sapiens), Q15102. recombinant PAFAH1B3, FP-rhodamine probe. inhibition, % at 3.39 µM. 0.28% of 340,000 active. AID 492972, 2010;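 active = inhibition above the screen-wide average of all tested compounds plus 3 SD, cut at about 25% in these data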;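 also: 0% = enzyme with DMSO only and 100% = wells lacking PAFAH1B3 protein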
Target sequence (Q15102 whole entry, looked up): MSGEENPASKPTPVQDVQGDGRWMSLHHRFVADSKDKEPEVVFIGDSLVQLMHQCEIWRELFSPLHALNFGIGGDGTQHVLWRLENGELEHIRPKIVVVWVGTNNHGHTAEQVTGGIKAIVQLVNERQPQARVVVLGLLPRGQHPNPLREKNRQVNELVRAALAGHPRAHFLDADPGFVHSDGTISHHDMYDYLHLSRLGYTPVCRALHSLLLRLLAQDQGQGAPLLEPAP
ASAP1 GAP inh: inhibitors of human ASAP1 ArfGAP activity, primary screen, biochemical, fluorescence polarization; inhibition, % at 16.5 µM; Arf-GAP with SH3 domain, ANK repeat and PH domain-containing protein 1 (Homo sapiens), …; 0.19% of 360,000 active; ASAP1-stimulated ARF1 GTP hydrolysis, GDP FP detection; AID 624377, 2012; in the data active = inhibition above about 25%;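 also: 0% = vehicle with enzyme and substrate and 100% = no enzyme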
The depositor's hits bear a star; . = no result given.

SMILES | ARFGAP1 inhibitor | pPAFAH FP inh | PAFAH2 inh | PAFAH1B2 inh | PAFAH1B3 inh | ASAP1 GAP inh
Cc1ccc(-c2cc(C(=O)O)c3cc(Br)ccc3n2)o1 | -3 | 28* | 12 | 23 | 10 | 5
CCn1cnc2cc(NCc3ccncc3)ccc21 | 1 | -8 | -1 | -1 | 5 | 2
CC1(C)CC(=O)C=C(c2ccccc2F)C1=O | -4 | . | . | . | . | -3
COc1ccc(CCNc2ncnc3cc(OC)c(OC)cc23)cc1OC | 4 | . | 7 | 5 | 8 | 10
CN(c1ccc(Cl)cc1)S(=O)(=O)c1nnc(NC(=O)C(C)(C)C)s1 | 2 | . | -2 | 28* | 9 | -8
COC(=O)CC(=O)CC(NS(=O)(=O)c1ccc(C)cc1)c1ccccc1 (stereo not drawn) | 0 | . | . | . | . | 2
CC(NC(=O)C1CCCN1C(=O)OC(C)(C)C)C(=O)OCc1ccccc1 (stereo not drawn) | -3 | . | . | . | . | -2
CC1=C(CC(=O)c2ccc(Cl)cc2)C(=O)c2ccccc2C1=O | 0 | 28* | 2 | 6 | 8 | -10
CCCC(=O)N(c1ccc2oc(=O)sc2c1)S(=O)(=O)c1cccs1 | 5 | 10 | 35* | 6 | 14 | 1
COc1ccc(-c2cc(C(F)F)n3ncc(C(=O)n4ccnc4C)c3n2)cc1 | 11 | 2 | 30* | -1 | 5 | -1
O=C(c1ccco1)N1CCN(C(=O)C23CC4CC(CC(C4)C2)C3)CC1 | 5 | -3 | 4 | 10 | -7 | -2
COc1ccc2nc(C)cc(SCC(=O)N/N=C/c3ccc(O)c(O)c3)c2c1 | -7 | 29* | 19 | 2 | 11 | -11
COc1ccc(NS(=O)(=O)c2cccc(NC(=O)c3ccc(S(=O)(=O)N4CCCCCC4)cc3)c2)cc1 | . | -27 | -86 | -18 | -39 | .
COC(=O)[C@]12C[C@H](CC(=O)NCc3cccc(C(F)(F)F)c3)C(=O)N(CCC3=CCCCC3)C1=C[C@H](COCc1ccccc1)O[C@@H]2C | 6 | . | . | . | . | -2
Cc1ccc(S(=O)(=O)CCC(=O)OCC(=O)N(C)CC(=O)Nc2ccc(F)cc2)cc1 | 11 | 12 | 1 | 0 | 9 | 11
CC(C)OC(=O)c1ccc(NCc2cc(O)ccc2O)cc1 | 6 | . | 8 | 7 | 10 | 2
CCOC(=O)C1=CCN(S(=O)(=O)c2cccc(Cl)c2)C1c1cccc(Br)c1 (stereo not drawn) | -3 | . | . | . | . | 7
Cc1cc(C)c(NC(=O)COC(=O)C2CCC2)c(Cl)c1 | -13 | 3 | 5 | -6 | -1 | -2
Cc1ccc(NS(=O)(=O)c2ccc(NC(=O)CSc3ccc(Cl)cc3)cc2)c(C)c1 | 5 | 33* | -7 | 18 | 9 | 11
NC(=O)CC(NC(=O)Cc1ccc(Br)cc1)c1ccc(N2CCC(Br)CC2)c([N+](=O)[O-])c1 (stereo not drawn) | 18 | 26* | -3 | -2 | 4 | 2
CSC(=Nc1ccccc1)C(C#N)c1nc2ccccc2[nH]1 (stereo not drawn) | 6 | 31* | 3 | -1 | 10 | 21
COC(=O)C1=C(C)N(C)C(=NCc2cc(OC)c(OC)c(OC)c2)NC1c1cccc(C(F)(F)F)c1 (stereo not drawn) | 8 | . | . | . | . | -14
O=C(COC(=O)Cc1ccc(Cl)cc1)NCc1ccc2c(c1)OCO2 | -5 | . | -4 | 7 | 7 | -6
Cc1cc(/C=C(\C#N)C(=O)OCC(=O)N(C)c2c(N)n(Cc3ccccc3)c(=O)[nH]c2=O)c(C)n1CC(C)C | 6 | . | . | . | . | -10
CCCc1ccc(-c2cc(NC(=O)Cc3c(C)[nH]c4ccccc34)ccc2N(C)c2cccnc2)cc1 | 1 | . | . | . | . | -9
SMILES | ARFGAP1 inhibitor | pPAFAH FP inh | PAFAH2 inh | PAFAH1B2 inh | PAFAH1B3 inh | ASAP1 GAP inh
CC(=O)N1CCN(c2ccc(NCc3ccccc3)cc2)CC1 | -4 | 32* | -4 | 6 | 0 | -18
Cc1cnc(SCc2ccc(Cl)cc2Cl)[nH]c1=O | 7 | 6 | 5 | 27* | 11 | 5
CN(C)c1ccc(/C=N/NC(=S)NCc2ccccc2)cc1 | -1 | 18 | -6 | 3 | 9 | -2
O=C(CSCCO)Nc1cccc(C(F)(F)F)c1 | -9 | 10 | 2 | -1 | 7 | -8
CN(C(=O)Cc1c(C(=O)O)n(C)c2ccccc12)c1ccc(Cl)cc1 | 6 | 2 | 4 | 50* | -4 | 2
CCN(CC(=O)NCc1ccc(Cl)cc1)C(=O)/C=C/c1ccccc1 | 10 | 6 | 2 | 27* | 6 | 10
COc1cccc(-c2coc3c(C)c4oc(=O)c(CC(=O)O)c(C)c4cc23)c1 | -3 | 2 | 4 | 4 | 11 | -14
CC(=NNC(=O)c1ccc(NS(=O)(=O)c2ccc(Br)cc2)cc1)c1cccnc1 | -3 | 7 | -1 | 29* | 4 | -7
O=C1Cc2ccccc2C(=O)N1OCc1ccc(Cl)cc1 | 3 | 5 | 7 | 25* | 8 | -8
O=C(NCCN1CCOCC1)c1ccc(/C=C2\Sc3ccccc3N(Cc3ccccc3F)C2=O)cc1 | 11 | 33* | -8 | -1 | 2 | -7
N#Cc1c(N)sc2c1CCCCCC2 | -12 | 9 | 4 | 28* | 6 | 17
Cc1ccc(S(=O)(=O)n2cc(CO)c3ccccc32)cc1 | 5 | . | 3 | 47* | 6 | -6
CC1(c2nnnn2Cc2ccccc2)CCC(=O)N1CC1CCCCC1 (stereo not drawn) | -8 | . | . | . | . | 6
CCC(=O)Nc1ccc2nc3c(=O)[nH]c(=S)[nH]c3nc2c1 | 3 | 26* | 13 | 7 | 12 | 7
CC1=NN(c2ccccc2)C(=O)C1=Cc1ccccc1 | -12 | . | . | . | . | -2
Cc1ccc(SCC(=O)OCC(=O)N(C)CC(=O)Nc2ccc(F)cc2)cc1 | 2 | 27* | -11 | 44* | 3 | 1
Cc1ccc(NC(=O)CSc2n[nH]c(-c3ccncc3)n2)cc1C | -6 | 29* | -3 | 4 | 0 | -3
COc1cccc(C(=O)OCC(=O)NC23CC4CC(CC(C4)C2)C3)c1 | -2 | 27* | 82* | 19 | 12 | 0
COC(=O)[C@]12C[C@H](CC(=O)NCC34CC5CC(CC(C5)C3)C4)C(=O)N(Cc3ccccc3)C1=C[C@H](C1CCCC1)O[C@@H]2C | 2 | . | . | . | . | 12
COc1cccc(NC(=O)CN(C)C(C)C(=O)N2CCCCC2)c1 (stereo not drawn) | 11 | 5 | 3 | 1 | 1 | 6
O=C(Nc1cccnc1)C1(c2ccccc2)CCCC1 | 0 | 5 | 1 | 19 | 10 | -3
Cc1ccc(N/N=C(\C#N)C(=O)c2ccsc2)cc1 | -2 | 10 | 8 | 4 | 5 | 3

Screening data deposited in PubChem by The Scripps Research Institute Molecular Screening Center.
